A word on the MIC: it is the lowest concentration that inhibits growth of the organism. Read a high MIC as a need for much substance.

≈ marks a conversion by molar mass, not a printed value. Calls of active or inactive are those of the source. The rule behind the calls is not given here.

The record followed here is ChEMBL document CHEMBL1157313, “Metabolites from the marine-derived fungus Chromocleista sp. isolated from a deep-water sediment sample collected in the Gulf of Mexico” (2006).

Assay [1] has as its system Staphylococcus aureus. Nature of the assay: Antibacterial activity against Staphylococcus aureus ATCC 29213 at 50 ug/mL after 18 hrs by broth microdilution technique. It counts as functional, organism-based. In outline:
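MIC by standard broth microdilution in cation-supplemented Mueller-Hinton broth; plates incubated 18 h at 37 °C; tested at 50 µg/mL.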
On the technique in general: Dilution methods test growth across graded concentrations, often in twofold steps.

Assay [2] deals with NCI/ADR-RES. Kind of assay: Cytotoxicity against human NCI-ADR-RES cells at 5 ug/mL after 72 hrs by MTT assay. It counts as functional, cell-based. The procedure, abridged:
(§1)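 Cells exposed to compound at 5 µg/mL for 72 h in 96-well format; viability read spectrophotometrically with MTT.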

For assay [3], the system named is PANC-1. Kind of assay: Cytotoxicity against human PANC1 cells at 5 ug/mL after 72 hrs by MTT assay. It counts as functional, cell-based. The procedure, abridged:
as §1

Assay [4] deals with P388. Nature of the assay: Cytotoxicity against mouse P388 cells at 5 ug/mL after 45 hrs by MTT assay. It counts as functional, cell-based. The procedure, abridged:
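Murine leukemia cells incubated 45 h with compound at 5 µg/mL in 96-well plates; cytotoxicity read spectrophotometrically using MTT.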
In general terms: Formazan colour is commonly taken as a measure of viable cells.

Assay [5] relates to Candida albicans. Nature of the assay: Antifungal activity against Candida albicans ATCC 44506 up to 50 ug/mL after 18 hrs by broth microdilution method. It counts as functional, organism-based. In outline:
(§2)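 MIC by standard broth microdilution with Sabouraud dextrose broth as growth medium; plates incubated 18 h at 37 °C.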

Assay [6] has as its system A549. Kind of assay: Cytotoxicity against human A549 cells at 5 ug/mL after 72 hrs by MTT assay. In kind it is functional, cell-based. In outline:
as §1

The subject of assay [7] is Candida albicans. Nature of the assay: Antifungal activity against Candida albicans ATCC 44506 after 18 hrs by broth microdilution method. In kind it is functional. Particulars: ATCC 44506, 18 h. In outline:
as §2

Regarding `O=C1[C@H](Cc2ccccc2)NC(=O)[C@]2(O)CCCN12`, the result in assay [1], in assay [2], in assay [3], in assay [4], in assay [5] and in assay [6] was inactive.

Take `O=C1N[C@@H](Cc2ccccc2)C(=O)N2CCC=C12`: the result in assay [1], in assay [2], in assay [3], in assay [4], in assay [5] and in assay [6] was inactive.

In assay [7], `O=C1C(O)=C(c2ccc(O)cc2)[C@@H]2CCCN12` came in with an MIC of 25 µg/mL (≈ 108 µM). Further, the outcome in assay [1], in assay [2], in assay [3], in assay [4] and in assay [6] was inactive.

In the case of `O=C1[C@H](Cc2ccccc2)NC(=O)[C@@]2(O)CCCN12`, the outcome in assay [1], in assay [2], in assay [3], in assay [4], in assay [5] and in assay [6] was inactive.
